ChEMBL document CHEMBL2311331, “Selective and potent adenosine A3 receptor antagonists by methoxyaryl substitution on the N-(2,6-diarylpyrimidin-4-yl)acetamide scaffold” (Eur J Med Chem, 2013)

How the values were obtained:
[1] = biological target: T1, Adenosine receptor A3 (Homo sapiens, UniProt P0DMS8); assay: Displacement of [3H]NECA from human adenosine A3 receptor expressed in human HeLa cells; type: cell-based
T1 sequence (P0DMS8 whole entry): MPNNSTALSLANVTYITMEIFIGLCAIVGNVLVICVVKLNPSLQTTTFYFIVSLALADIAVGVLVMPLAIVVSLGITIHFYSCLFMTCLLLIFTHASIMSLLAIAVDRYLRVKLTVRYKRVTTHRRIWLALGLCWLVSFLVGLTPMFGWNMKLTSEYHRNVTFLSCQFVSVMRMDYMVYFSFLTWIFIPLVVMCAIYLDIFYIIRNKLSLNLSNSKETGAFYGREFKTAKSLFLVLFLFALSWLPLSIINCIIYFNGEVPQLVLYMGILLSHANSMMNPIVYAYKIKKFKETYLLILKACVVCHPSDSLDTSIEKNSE

[2] = biological target: T2, Adenosine receptor A1 (Homo sapiens) (UniProt P30542); assay: Displacement of [3H]DPCPX from human adenosine A1 receptor expressed in CHO cells at 1 uM; type: cell-based
T2 sequence (whole entry): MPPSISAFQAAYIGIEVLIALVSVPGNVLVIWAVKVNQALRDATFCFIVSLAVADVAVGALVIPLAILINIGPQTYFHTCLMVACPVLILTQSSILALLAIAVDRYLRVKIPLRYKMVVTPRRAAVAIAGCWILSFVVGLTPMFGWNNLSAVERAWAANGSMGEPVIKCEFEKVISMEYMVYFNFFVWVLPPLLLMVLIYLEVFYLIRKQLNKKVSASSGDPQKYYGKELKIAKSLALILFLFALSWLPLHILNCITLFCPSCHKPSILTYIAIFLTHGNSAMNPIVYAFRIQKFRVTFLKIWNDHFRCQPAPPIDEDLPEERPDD
Outline: (§1)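 Specific radioligand binding measured in the presence of a single test concentration, 1 µM, at each receptor/cell system (A1 CHO with [3H]DPCPX; A2A HeLa with triazolotriazine phenol tracer; A2B HEK-293 with [3H]DPCPX; A3 HeLa with [3H]NECA). Reported as percent displacement of specific binding, n = 2.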

[3] = biological target: T3, Adenosine receptor A2a (Homo sapiens, UniProt P29274); assay: Displacement of [3H]4-(2-[7-Amino-2-(2-furyl) [1,2,4]triazolo[2,3-alpha] [1,3,5]triazin-5-ylamino]ethyl)phenol from human adenosine A2A receptor expressed in human HeLa cells at 1 uM; type: cell-based; outline: as §1
[4] = biological target: T4, Adenosine receptor A2b (Homo sapiens) (UniProt P29275); assay: Displacement of [3H]DPCPX from human adenosine A2B receptor expressed in HEK-293 cells at 1 uM; type: cell-based; conditions: HEK293; outline: as §1
T4 sequence (whole entry): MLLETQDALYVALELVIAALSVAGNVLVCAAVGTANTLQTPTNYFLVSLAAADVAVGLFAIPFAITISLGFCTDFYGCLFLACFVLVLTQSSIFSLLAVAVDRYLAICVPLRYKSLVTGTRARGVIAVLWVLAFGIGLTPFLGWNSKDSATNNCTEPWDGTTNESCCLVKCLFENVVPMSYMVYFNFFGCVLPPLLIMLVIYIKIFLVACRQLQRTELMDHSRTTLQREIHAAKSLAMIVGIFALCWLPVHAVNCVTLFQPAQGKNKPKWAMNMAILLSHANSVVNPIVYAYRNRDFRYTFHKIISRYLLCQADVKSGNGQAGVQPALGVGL

[5] = biological target: T3, Adenosine receptor A2a; assay: Displacement of [3H]4-(2-[7-Amino-2-(2-furyl) [1,2,4]triazolo[2,3-alpha] [1,3,5]triazin-5-ylamino]ethyl)phenol from human adenosine A2A receptor expressed in human HeLa cells; type: cell-based
[6] = biological target: T5, Adenosine receptor A2b (Homo sapiens, UniProt P29275); assay: Displacement of [3H]DPCPX from human adenosine A2B receptor expressed in HEK-293 cells; type: cell-based, HEK293
T5 sequence (P29275 whole entry): T4 sequence (whole entry)

[7] = biological target: T6, Adenosine receptor A1 (Homo sapiens, UniProt P30542); assay: Displacement of [3H]DPCPX from human adenosine A1 receptor expressed in CHO cells; type: cell-based
T6 sequence (P30542 whole entry): T2 sequence (whole entry)

[8] = biological target: T7, Adenosine receptor A3 (Homo sapiens) (UniProt P0DMS8); assay: Displacement of [3H]NECA from human adenosine A3 receptor expressed in human HeLa cells at 1 uM; type: cell-based; outline: as §1
T7 sequence (whole entry): T1 sequence (P0DMS8 whole entry)

T3 sequence (P29274 whole entry): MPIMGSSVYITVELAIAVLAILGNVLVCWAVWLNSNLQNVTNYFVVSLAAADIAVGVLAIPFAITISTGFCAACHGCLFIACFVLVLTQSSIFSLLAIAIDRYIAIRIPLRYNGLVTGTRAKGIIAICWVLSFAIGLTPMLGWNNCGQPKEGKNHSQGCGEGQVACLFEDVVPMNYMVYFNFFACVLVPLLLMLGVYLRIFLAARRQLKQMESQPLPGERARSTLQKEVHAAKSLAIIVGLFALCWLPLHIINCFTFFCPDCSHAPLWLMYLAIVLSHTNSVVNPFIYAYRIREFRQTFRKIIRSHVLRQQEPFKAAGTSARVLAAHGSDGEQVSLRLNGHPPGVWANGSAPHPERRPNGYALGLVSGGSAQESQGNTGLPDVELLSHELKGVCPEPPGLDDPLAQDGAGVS

Row | Ki [1] | inhibition [2] | inhibition [3] | inhibition [4] | Ki [5] | Ki [6] | Ki [7] | inhibition [8] | Compound
1 | 26.1 nM | 14% | 1% | 1% | – | – | – | – | COc1cc(-c2cc(NC(C)=O)nc(-c3cc(OC)c(OC)c(OC)c3)n2)cc(OC)c1OC
2 | – | 4% | 15% | 7% | – | – | – | – | COc1ccccc1-c1cc(NC(C)=O)nc(-c2ccccc2OC)n1
3 | – | – | – | 6% | – | – | 17 nM | – | CC(=O)Nc1cc(-c2ccc3c(c2)OCO3)nc(-c2ccc3c(c2)OCO3)n1
4 | – | 4% | 1% | 3% | – | – | – | 4% | COc1cccc(OC)c1-c1cc(NC(C)=O)nc(-c2c(OC)cccc2OC)n1
5 | 2.8 nM | – | – | – | 49.4 nM | 67.5 nM | 22.6 nM | – | COc1cccc(-c2cc(NC(C)=O)nc(-c3cccc(OC)c3)n2)c1
6 | 513 nM | 16% | 13% | 2% | – | – | – | – | COc1ccc(/C=C/c2cc(NC(C)=O)nc(/C=C/c3ccc(OC)cc3)n2)cc1
7 | 389 nM | 8% | 1% | 4% | – | – | – | – | CC(=O)Nc1cc(-c2ccc(OC(F)(F)F)cc2)nc(-c2ccc(OC(F)(F)F)cc2)n1
8 | 6.3 nM | 4% | 17% | 1% | – | – | – | – | COc1ccc(OC)c(-c2cc(NC(C)=O)nc(-c3cc(OC)ccc3OC)n2)c1

More lines, now with the values behind:

Row | Compound | Ki [1] | inhibition [2] | inhibition [3] | inhibition [4] | Ki [5] | Ki [6] | Ki [7] | inhibition [8]
9 | COc1cccc(-c2cc(NC(C)=O)nc(-c3cccc(OC)c3OC)n2)c1OC | 42.4 nM | 10% | – | – | 375 nM | 494 nM | – | –
10 | COc1cc(OC)cc(-c2cc(NC(C)=O)nc(-c3cc(OC)cc(OC)c3)n2)c1 | 55 nM | 15% | 3% | 1% | – | – | – | –
11 | CCOc1ccc(-c2cc(NC(C)=O)nc(-c3ccc(OCC)cc3)n2)cc1 | 40.2 nM | 12% | 2% | 1% | – | – | – | –
12 | COc1ccc(-c2cc(NC(C)=O)nc(-c3ccc(OC)cc3)n2)cc1 | – | 2% | 4% | 2% | – | – | – | –
13 | COc1ccc(-c2cc(NC(C)=O)nc(-c3ccc(OC)cc3OC)n2)c(OC)c1 | – | 3% | 10% | 7% | – | – | – | –
14 | CC(=O)Nc1cc(-c2ccccc2)nc(-c2ccccc2)n1 | – | – | – | 22% | – | – | – | –
15 | COc1ccc(-c2cc(NC(C)=O)nc(-c3ccc(OC)c(OC)c3)n2)cc1OC | 5.2 nM | 10% | 5% | 2% | – | – | – | –
